Runt-CBFb FRET: blocks binding of human RUNX1 Runt domain to CBFb; Q01196+Q13951; Cerulean-Runt/Venus-CBFb FRET ratio 530/480, 1 h; inhibition, % at 20 µM; 220,000 compounds, 0.46% hits; AID 1496;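 active = inhibition over about 50% at 20 µM in the single-dose screen, limit read from the data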;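 note: 0% = DMSO wells and 100% = excess unlabeled CBFb competitor control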
Target sequence (Q01196 whole entry, looked up, the tested form may be a part): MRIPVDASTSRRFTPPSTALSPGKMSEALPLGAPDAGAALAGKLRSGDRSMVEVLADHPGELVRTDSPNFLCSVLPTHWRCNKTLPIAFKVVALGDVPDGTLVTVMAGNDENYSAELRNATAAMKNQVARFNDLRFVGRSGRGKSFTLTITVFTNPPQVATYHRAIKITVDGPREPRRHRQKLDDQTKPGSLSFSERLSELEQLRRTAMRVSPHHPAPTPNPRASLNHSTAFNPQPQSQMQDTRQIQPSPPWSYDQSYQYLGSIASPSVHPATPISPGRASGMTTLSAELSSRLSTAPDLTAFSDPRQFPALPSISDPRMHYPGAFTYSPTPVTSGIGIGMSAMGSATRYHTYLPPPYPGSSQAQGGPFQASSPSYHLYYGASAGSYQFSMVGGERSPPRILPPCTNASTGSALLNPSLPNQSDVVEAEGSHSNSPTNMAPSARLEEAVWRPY
Target sequence (Q13951 whole entry, looked up, the tested form may be a part): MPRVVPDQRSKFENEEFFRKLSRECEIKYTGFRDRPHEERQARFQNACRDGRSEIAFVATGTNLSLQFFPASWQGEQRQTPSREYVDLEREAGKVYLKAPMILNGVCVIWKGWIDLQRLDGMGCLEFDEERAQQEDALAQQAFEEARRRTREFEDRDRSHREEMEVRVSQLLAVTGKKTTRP
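Doses: 20 µM compound in 1% DMSO | Material: Cerulean-labeled Runt domain protein | Amount: Each fluorescent fusion protein 100 nM | Schedule: Two 1 h room-temperature incubations shielded from light | Measured by: FRET fluorescence | Evaluation: Loss of energy transfer signal | Controls: Unlabeled CBFb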
IMP-1 inh: inhibitors of Pseudomonas aeruginosa IMP-1 metallo-beta-lactamase. purified IMP-1, nitrocefin hydrolysis, epi-absorbance fluorescence. inhibition, % at 5.6 µM. 290,000 compounds, 0.45% hits;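 active = inhibition above the mean plus 3 SD of all compounds in the same screening run, cut at about 4.5% in these data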;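 note: 0% = IMP-1 with DMSO and 100% = DMSO wells lacking enzyme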
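assay system = purified recombinant IMP-1 metallo-beta-lactamase enzyme | schedule = 15 min preincubation plus 25 min reaction at 25 °C | signal = Epi-absorbance fluorescence, 480 nm excitation, 530 nm emission | read-out basis = percent inhibition from optical density relative to buffer-blank wells | controls = IMP-1 with DMSO as 0%, enzyme-free DMSO as 100%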
RanGTP-Imp inh: disruptors of Ran-importin-beta complex formation – biochemical, FRET, CFP-Ran, YFP-importin-beta, homogeneous, primary screen; AID 2216; 300,000 compounds, 1.1% hits; inhibition, % (no concentration beside the values); cell-free CFP-Ran/YFP-importin-beta FRET ratio;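 active = more than half of the replicate wells show a fall in the fluorescence ratio signal beyond about 16%, limit read from the data, passing the limit was not always enough; inconclusive = exactly half of the replicate wells pass the set limit; inactive = fewer than half of replicates pass the limit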;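 note: 0% = DMSO wells and 100% = Ran loaded with GDP instead of GTP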
VIM-2 inh: inhibitors of Pseudomonas aeruginosa VIM-2 metallo-beta-lactamase; AID 1527; 290,000 compounds, 0.89% hits; purified VIM-2, nitrocefin hydrolysis, epi-absorbance fluorescence; inhibition, % at 5.6 µM;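 active = inhibition above the mean of all tested compounds plus 3 SD, cutoff set per screening run, cut at about 7.5% in these data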;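 note: red hydrolysis product quenches plate fluorescence so inhibitors raise well fluorescence; 0% = enzyme with DMSO and 100% = DMSO without enzyme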
Runt-SMMHC FRET: blocks binding of human RUNX1 Runt domain to CBFb-SMMHC | Q01196+Q13951 | AID 1434 | inhibition, % at 20 µM | 220,000 compounds, 0.74% hits | Cerulean-Runt/Venus-CBFb-SMMHC FRET ratio 530/480, 1 h;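 active = mean inhibition across duplicate retests at 20 µM reaching about 50%, limit read from the data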;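 note: 0% = DMSO wells and 100% = wells with excess untagged CBFb-SMMHC; inhibitors lower the FRET ratio by blocking Runt binding to CBFb-SMMHC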
Numbers without * were called inactive; ? = inconclusive; · = no result shown. Rows were chosen to be rich in hits. Some 2.6% of all compounds tested hit in one or more screens of this group.

SMILES	Runt-CBFb FRET	IMP-1 inh	RanGTP-Imp inh	VIM-2 inh	Runt-SMMHC FRET
Cc1ccc(C(=O)O)cc1N1C(=O)c2cccc3c([N+](=O)[O-])ccc(c23)C1=O	·	6.1*	-18	1	·
Cc1nc2ccccc2c2oc(C(=O)NC3CC3)cc12	-1	0	8	8.4*	-4
CN(C(=O)CN(C)S(=O)(=O)c1ccc(F)cc1)c1c(N)n(Cc2ccccc2)c(=O)[nH]c1=O	·	·	1	·	·
O=C(c1cccc(F)c1)N1CCN(S(=O)(=O)Cc2ccccc2)CC1	0	-3	-2	-3	-2
CCOC(=O)c1cnc2c(C)cc(C)cc2c1NCCCN1CCOCC1	·	0	0	9.6*	·
Cc1nc2ccccc2c2oc(C(=O)N3CCC(C)CC3)cc12	·	0	3	11*	·
CN(/N=C/c1cc(Cl)ccc1O)C1=NS(=O)(=O)c2ccccc21	·	0	1	10*	·
CCOc1ccc2nc(SCC(=O)NCc3ccc(S(N)(=O)=O)cc3)[nH]c2c1	·	-3	-1	-4	·
CCC1(N(C(C)=O)c2ccc(OC)cc2)C(=O)c2ccccc2C1=O	1	21*	-4	0	1
CCn1cc([N+](=O)[O-])c(C(=O)N2CCCCCC2)n1	·	-2	5	1	·
O=C(c1ccco1)N1CCN(c2c([N+](=O)[O-])nn(-c3cccc(Cl)c3)[n+]2[O-])CC1	0	7.8*	-2	-3	-6
CC(C)Cn1nc(NC(=O)c2ccco2)c2cc3ccccc3nc21	30	-2	51*	-2	75
COCCN(CC(=O)Oc1ccccc1P(=O)(OC)OC)Cc1ccccc1	2	-2	9	-4	-2
CC1(C)CC(=O)C(C=Nc2cccc(/N=C/C3=C(O)CC(C)(C)CC3=O)n2)=C(O)C1	3	0	32*	2	7
COc1ccc(N2CCN(c3nc(=S)n(-c4ccccc4)c(C)c3C(C)=O)CC2)cc1	7	0	92*	-1	-27
COc1ccccc1NCC(=O)N/N=C/c1c(O)ccc2ccccc12	·	-1	-4	-3	·
O=C(Nc1cccc(Cl)c1)NC1CC2CCC(C1)N2Cc1ccco1 (stereo not drawn)	2	-3	33*	-3	-2
N#CC1=C(N)N2C(=C(C#N)C13CCN(Cc1ccccc1)CC3)Nc1ccccc12	12	-2	34*	-2	19
O=C(CSc1nc2ccccc2c(=O)n1Cc1ccco1)c1ccccc1	2	3	2	-1	-1
Cc1ccc(Cn2c(=N)c(C(=O)NCc3ccco3)cc3c(=O)n4ccccc4nc32)cc1	29	-1	114*	0	·
O=C(O)c1ccc(N/N=C/c2ccc(-c3ccccc3Cl)o2)cc1	46	0	54*	-1	81*
Cc1ccc2nc3c(cc(C#N)c(=O)n3-c3nccs3)c(=O)n2c1	12	0	191*	8	65*
COc1cc(/C=N/N2CCN(C3c4ccccc4-c4ccccc43)CC2)cc(OC)c1O	50	0	1	-3	56*
CCOc1cc(C2C3=C(CCCC3=O)N(CCC(=O)O)C3=C2C(=O)CCC3)ccc1OS(=O)(=O)c1ccc(C)cc1	26	-4	104*	-1	·
CCOC(=O)COc1cc(OCC(=O)OCC)c2c3c(c(=O)oc2c1)CCCC3	·	-2	2	9.4*	·
SMILES	Runt-CBFb FRET	IMP-1 inh	RanGTP-Imp inh	VIM-2 inh	Runt-SMMHC FRET
CN1CC=C2C(C#N)=C(N)C(C#N)(C#N)C(c3ccsc3)C2C1 (stereo not drawn)	66*	-3	65*	0	80*
CC(C)Cc1ccc(C(C)C(N)=NCCc2ccccc2)cc1 (stereo not drawn)	·	1	4	-1	·
COc1ccccc1NC(=O)c1cc2cc(Br)ccc2cc1O	-29	-2	0	-2	-97
O=C(N/N=C/c1c(O)n(-c2ccccc2Cl)c(=O)c2ccccc12)c1cccnc1	20	-2	3	1	86*
COc1ccc(C(CC(=O)O)NS(=O)(=O)c2ccc3c(c2)N(C(C)=O)CC(C)O3)cc1 (stereo not drawn)	·	-2	?	-2	·
CCSc1sccc1C1C(C#N)=C(N)N(c2cccnc2)C2=C1C(=O)CCC2 (stereo not drawn)	45	-2	?	0	66*
CC(C)Cn1nc(NC(=O)C(C)(C)C)c2cc3ccccc3nc21	11	-4	-1	0	24
CSc1nc2c(c(-c3ccc(O)cc3)c1C#N)CCC2	-1	-4	-1	7.8*	0
O=c1cc(NCc2ccccc2)nc2n1CCCS2	-4	-4	20*	-4	1
CCC(C)n1c(=N)c(C#N)cc2c(=O)n3cccc(C)c3nc21 (stereo not drawn)	104*	-2	0	-1	91*
Fc1ccc(Br)cc1C1C=C(c2ccc(Br)cc2)Nc2ncnn21 (stereo not drawn)	-4	2	-19	1	-7
Cc1cc(C(F)(F)F)n(-c2nc(C(=O)O)cs2)n1	0	-5	1	-6	-1
Cc1ccc(F)c(C2C3C=CCC(c4cccc(-c5ccc(N(C)C)cc5)c4)C3C(=O)N2Cc2ccccc2)c1 (stereo not drawn)	13	·	-4	·	0
O=c1oc2c(CN3CCOCC3)c(O)c(Cl)cc2c2c1CCCC2	105*	5.3*	85*	2	42
CCc1noc(C)c1C(=O)N1CCSC1=Nc1cccc(Cl)c1C	·	-3	2	-2	·
COc1ccccc1NS(=O)(=O)c1ccc(C)c(NS(=O)(=O)c2cc(C(=O)O)cc(C)c2C)c1	·	-2	2	-3	·
CCN1CCN(S(=O)(=O)c2ccc(OC)c(NC(=O)c3ccccc3)c2)CC1	·	-2	1	1	·
O=S(=O)(N/N=C\c1ccc(-c2ccccc2Cl)o1)c1ccccc1	6	-6	5	-2	6
Cc1nn(C)cc1S(=O)(=O)Nc1ncccn1	·	1	9	0	·
CCOCCCNC(=O)c1cn(C)c(=O)c2cc(OC)c(OC)cc12	2	4.7*	2	-1	-1
COc1ccc(C2CC(c3ccc(Cl)cc3Cl)n3nc(N)nc3N2)cc1 (stereo not drawn)	·	-1	4	-4	-7
COc1ccc(C(=O)Nc2ccccc2C(=O)NCC2CCCO2)cc1 (stereo not drawn)	·	0	?	-1	·
COc1ccc(CCc2nnc(NS(C)(=O)=O)s2)cc1	·	-4	27*	-3	·
Clc1ccc(Nc2c3c(nc4ncnn24)CCC3)cc1	1	-4	0	2	1
Nc1nc2nc(-c3ccc(Cl)cc3)cc(C(F)(F)F)n2n1	24	3	?	4	76*
CCOC(=O)/C=C(\C)Sc1cc(O)c2ccccc2c1O	27	0	·	1	61*
